Our source for the IC50 and Activity values is ChEMBL document CHEMBL2396530, “In vitro and in vivo evaluation of polymethylene tetraamine derivatives as NMDA receptor channel blockers” (Bioorg Med Chem Lett, 2013).

Test [1] deals with Glutamate NMDA receptor; GRIN1/GRIN2A (Homo sapiens, UniProt Q05586+Q12879). The test is described as follows: Antagonist activity at recombinant GluN1/GluN2A receptor (unknown origin) expressed in Xenopus laevis oocytes assessed as inhibition of glycine/glutamate-induced inward current at -70mV by two-electrode voltage clamp assay. Format: cell-based, Oocyte. An outline of the steps: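 Xenopus oocytes injected with GluN1 plus GluN2A cRNA at 1:5 ratio (0.1–4 ng GluN1 plus 0.5–20 ng GluN2A). Two-electrode voltage clamp at -70 mV. Receptors activated by superfusing glycine and glutamate (10 µM). Inward currents recorded. Concentration–inhibition curves built from 5 concentrations per compound to give IC50.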

Test [2] has as its system Mus musculus. The test is described as follows: Antithrombotic activity in photochemically-induced thrombosis C57B/L mouse model assessed as decrease in brain infarction size at 1 to 10 mg/kg, iv after 24 hrs. Format: functional, organism-based.
Test [3] concerns Mus musculus. Kind of test: Antithrombotic activity in photochemically-induced thrombosis C57B/L mouse model assessed as decrease in brain infarction size at 0.4 mg/kg, iv after 24 hrs. Format: functional, organism-based. The arrangement: dose 0.4 mg/kg.
In test [4] the test system is Mus musculus. The test is described as follows: Antithrombotic activity in photochemically-induced thrombosis C57B/L mouse model assessed as decrease in brain infarction size at 10 mg/kg, iv after 24 hrs. Format: functional, organism-based. The arrangement: dose 10 mg/kg.

Calls of active or inactive are those of the source. The calls are words filed in the database; no cut-off is given here.

Glutamate NMDA receptor; GRIN1/GRIN2A, sequence (Q12879 whole entry, other chains not shown): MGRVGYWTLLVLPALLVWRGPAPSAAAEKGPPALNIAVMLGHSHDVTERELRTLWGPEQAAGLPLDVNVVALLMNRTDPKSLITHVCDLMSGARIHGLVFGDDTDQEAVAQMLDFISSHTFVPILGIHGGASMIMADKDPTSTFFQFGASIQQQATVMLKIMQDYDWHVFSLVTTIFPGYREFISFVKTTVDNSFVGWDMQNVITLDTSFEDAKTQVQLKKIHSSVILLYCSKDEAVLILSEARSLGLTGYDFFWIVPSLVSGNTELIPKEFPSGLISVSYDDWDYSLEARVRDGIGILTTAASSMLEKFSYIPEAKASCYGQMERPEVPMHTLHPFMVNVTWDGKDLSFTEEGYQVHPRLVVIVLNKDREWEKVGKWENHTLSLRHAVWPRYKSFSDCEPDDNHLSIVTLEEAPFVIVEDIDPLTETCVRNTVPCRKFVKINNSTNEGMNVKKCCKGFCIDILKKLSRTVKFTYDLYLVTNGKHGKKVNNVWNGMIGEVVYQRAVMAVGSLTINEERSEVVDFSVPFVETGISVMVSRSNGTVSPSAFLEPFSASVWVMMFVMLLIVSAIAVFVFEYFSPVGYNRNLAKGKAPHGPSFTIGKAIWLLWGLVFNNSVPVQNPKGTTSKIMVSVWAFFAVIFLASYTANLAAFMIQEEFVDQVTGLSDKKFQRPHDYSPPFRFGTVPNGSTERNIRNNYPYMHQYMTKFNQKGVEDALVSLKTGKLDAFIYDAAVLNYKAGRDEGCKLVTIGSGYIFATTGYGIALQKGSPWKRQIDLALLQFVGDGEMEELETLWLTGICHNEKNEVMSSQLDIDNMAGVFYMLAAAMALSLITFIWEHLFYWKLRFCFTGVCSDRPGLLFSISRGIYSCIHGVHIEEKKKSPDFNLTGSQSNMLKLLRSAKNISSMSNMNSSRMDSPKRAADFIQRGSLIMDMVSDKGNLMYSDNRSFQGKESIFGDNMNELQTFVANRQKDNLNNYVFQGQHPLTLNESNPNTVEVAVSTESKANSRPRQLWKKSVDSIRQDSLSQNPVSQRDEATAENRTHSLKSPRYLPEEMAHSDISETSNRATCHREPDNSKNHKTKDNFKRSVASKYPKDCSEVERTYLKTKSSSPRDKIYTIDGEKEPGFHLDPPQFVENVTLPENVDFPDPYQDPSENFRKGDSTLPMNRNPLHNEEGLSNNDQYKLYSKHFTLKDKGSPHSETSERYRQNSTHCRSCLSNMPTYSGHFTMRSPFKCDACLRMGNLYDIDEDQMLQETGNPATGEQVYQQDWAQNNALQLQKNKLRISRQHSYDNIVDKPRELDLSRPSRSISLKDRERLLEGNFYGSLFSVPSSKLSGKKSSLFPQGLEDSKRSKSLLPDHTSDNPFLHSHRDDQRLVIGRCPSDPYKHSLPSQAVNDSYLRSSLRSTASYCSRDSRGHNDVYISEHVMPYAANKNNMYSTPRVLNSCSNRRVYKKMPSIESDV

For the compound `COc1ccccc1CNCCCCCCNCCCCCCCCNCCCCCCNCc1ccccc1OC` [METHOCTRAMINE], the half-inhibitory concentration (IC50) in test [1] was 138 nM. The outcome with Mus musculus [2] was inactive.
Turning to `COc1ccccc1CNCCCCCNCCCCCCNCCCCCNCc1ccccc1OC`, the result with Mus musculus [3] was Active. Besides, the IC50 in test [1] came to 315 nM.
Regarding `COc1ccccc1CNCCCCCCCCNCCCCCCNCCCCCCCCNCc1ccccc1OC`, in test [1], the IC50 worked out at 257 nM. Besides, in the test with Mus musculus [2], the result was inactive.
For `c1ccc(C(CNCCCCCCNCCCCCCCCCCCCNCCCCCCNCC(c2ccccc2)c2ccccc2)c2ccccc2)cc1`, in test [1], the IC50 is 4.2 nM. Besides, the result in the test with Mus musculus [2] was inactive.
As to `CC12CC3CC(C)(C1)CC(N)(C3)C2`, the outcome with Mus musculus [4] was Active.
Consider `c1ccc(C(CNCCCCCCNCCCCCCCCNCCCCCCNCC(c2ccccc2)c2ccccc2)c2ccccc2)cc1`, for which the half-inhibitory concentration (IC50) in test [1] came out at 11 nM. Besides, the outcome in the test on Mus musculus [2] was inactive.
Turning to `COc1ccccc1CNCCCCCNCCCCCCCCCCNCCCCCNCc1ccccc1OC`, in test [1], the 50% inhibitory concentration (IC50) turned out to be 89.3 nM. Besides, the outcome in the test with Mus musculus [2] was inactive.

Broadly, the IC50 is the point on the concentration scale where inhibition reaches its midpoint.
